“And” between values parts separate entries of the source, which are not always exact repeats. Equal values may be shown once. Each block holds one compound with its values, some of them ahead of it.
How the values were obtained:
mGluR1 [1] = biological target: T1, mGluR1 (Rattus norvegicus, UniProt P23385); test: pharmacological validation: blocking of LY2428703 tracer specific binding; format: in vivo; details: i.v. administration, LY2428703 as non-labeled tracer
[2] = metabolic stability in liver microsomes, dog; format: in vitro ADME; details: dog hepatic microsomes, 30 minutes, n = 3
[3] = calibrated Mouse Brain Uptake Assay; details: cMBUA
[4] = mouse, in vivo
mGluR1 [5] = biological target: T2, mGluR1 (Homo sapiens, UniProt Q13255); test: competition binding assay with 3H-LSN456066, human; details: humans
[6] = LC-MS/MS rat brain kinetic analysis with non-labeled tracer; format: in vivo; details: 10 μg/kg dose, 15 minutes
mGluR1 [7] = biological target: T2, mGluR1; format: cell-based; details: from IC50 8.9 and 118 nM
Outline: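 Calcium mobilization was measured in cells expressing individual human mGlu receptors (1, 2, 3, 4, 5, 7, 8). Agonism: % stimulation by test compound alone relative to maximal glutamate response. Antagonism: % inhibition of the EC90 glutamate response. Potentiation: % increase of an EC10 glutamate response relative to the ECmax response.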

[8] = metabolic stability in liver microsomes, mouse; format: in vitro ADME; details: mouse hepatic microsomes, 30 minutes, n = 3
human P-gp = human P-gp (Homo sapiens, UniProt P08183); test: P-gp substrate identification in MDCK cells transfected with wild-type MDR1; format: in vitro ADME
[9] = metabolic stability in liver microsomes, monkey; format: in vitro ADME; details: monkey hepatic microsomes, 30 minutes, n = 2
[10] = metabolic stability in liver microsomes, rat; format: in vitro ADME; details: rat hepatic microsomes, 30 minutes, n = 2
mGluR1 [11] = biological target: T1, mGluR1; test: mGluR1 occupancy experiment, non-labeled JNJ16259685 as tracer; format: in vivo; details: oral administration
mGluR5 = mGluR5 (Rattus norvegicus, UniProt P31424); test: PET imaging, cross-reactivity with mGluR5 receptors; format: in vivo
ABCB1 (P-gp) = details: wild type vs knock-out mice, PET
mGluR1 [12] = biological target: T1, mGluR1; test: PET imaging, specific binding in rat brain; format: in vivo; details: baseline vs blocked scans
ABCG2 (BCRP) = ABCG2 (BCRP) (Mus musculus, UniProt Q7TMS5); details: wild type vs knock-out mice, PET
[13] = LogD7.4 measurement in octanol; format: physicochemical; details: n = 6
[14] = one hour at 37 °C
[15] = reference compound; cited from earlier work
[16] = MDCK monolayers overexpressing human P-gp
[17] = rat brain, 30 minutes after injection
[18] = rat cerebellum, 30 minutes after injection
[19] = rat, 30 minutes after injection
[20] = tissue without blood, mean of two measurements

human P-gp, sequence (P08183 whole entry): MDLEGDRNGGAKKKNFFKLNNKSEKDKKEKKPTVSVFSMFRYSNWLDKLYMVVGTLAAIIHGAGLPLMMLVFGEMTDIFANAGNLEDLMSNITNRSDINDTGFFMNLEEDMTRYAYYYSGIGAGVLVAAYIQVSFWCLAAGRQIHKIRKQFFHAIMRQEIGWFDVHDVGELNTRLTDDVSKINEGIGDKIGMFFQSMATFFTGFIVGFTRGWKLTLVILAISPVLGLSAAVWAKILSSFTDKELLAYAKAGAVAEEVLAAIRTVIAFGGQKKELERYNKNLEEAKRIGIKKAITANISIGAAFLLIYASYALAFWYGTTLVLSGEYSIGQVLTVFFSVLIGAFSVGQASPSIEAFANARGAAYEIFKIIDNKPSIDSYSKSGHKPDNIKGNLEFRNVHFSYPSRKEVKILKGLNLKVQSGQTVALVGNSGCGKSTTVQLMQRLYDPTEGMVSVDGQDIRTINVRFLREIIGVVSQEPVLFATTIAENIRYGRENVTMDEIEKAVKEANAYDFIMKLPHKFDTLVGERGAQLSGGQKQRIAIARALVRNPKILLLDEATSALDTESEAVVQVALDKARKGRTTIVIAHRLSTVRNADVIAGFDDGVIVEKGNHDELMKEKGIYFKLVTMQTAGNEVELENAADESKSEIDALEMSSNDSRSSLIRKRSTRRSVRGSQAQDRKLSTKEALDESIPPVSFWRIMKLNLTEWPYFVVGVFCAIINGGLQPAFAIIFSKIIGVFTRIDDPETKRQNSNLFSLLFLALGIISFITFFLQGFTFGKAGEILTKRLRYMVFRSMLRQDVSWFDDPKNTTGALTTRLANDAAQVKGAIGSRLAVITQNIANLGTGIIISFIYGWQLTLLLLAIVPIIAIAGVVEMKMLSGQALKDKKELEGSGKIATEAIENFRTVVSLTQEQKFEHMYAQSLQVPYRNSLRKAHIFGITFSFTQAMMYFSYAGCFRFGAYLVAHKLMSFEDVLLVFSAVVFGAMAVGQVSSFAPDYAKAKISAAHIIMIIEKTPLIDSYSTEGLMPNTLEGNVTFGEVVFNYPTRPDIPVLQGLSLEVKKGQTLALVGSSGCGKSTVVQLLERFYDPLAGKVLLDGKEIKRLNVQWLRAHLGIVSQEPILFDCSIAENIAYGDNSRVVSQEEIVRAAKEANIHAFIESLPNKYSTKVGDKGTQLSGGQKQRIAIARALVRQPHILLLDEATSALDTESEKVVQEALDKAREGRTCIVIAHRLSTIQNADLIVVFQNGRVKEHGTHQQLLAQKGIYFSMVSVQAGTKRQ
T1 sequence (P23385 19-1199): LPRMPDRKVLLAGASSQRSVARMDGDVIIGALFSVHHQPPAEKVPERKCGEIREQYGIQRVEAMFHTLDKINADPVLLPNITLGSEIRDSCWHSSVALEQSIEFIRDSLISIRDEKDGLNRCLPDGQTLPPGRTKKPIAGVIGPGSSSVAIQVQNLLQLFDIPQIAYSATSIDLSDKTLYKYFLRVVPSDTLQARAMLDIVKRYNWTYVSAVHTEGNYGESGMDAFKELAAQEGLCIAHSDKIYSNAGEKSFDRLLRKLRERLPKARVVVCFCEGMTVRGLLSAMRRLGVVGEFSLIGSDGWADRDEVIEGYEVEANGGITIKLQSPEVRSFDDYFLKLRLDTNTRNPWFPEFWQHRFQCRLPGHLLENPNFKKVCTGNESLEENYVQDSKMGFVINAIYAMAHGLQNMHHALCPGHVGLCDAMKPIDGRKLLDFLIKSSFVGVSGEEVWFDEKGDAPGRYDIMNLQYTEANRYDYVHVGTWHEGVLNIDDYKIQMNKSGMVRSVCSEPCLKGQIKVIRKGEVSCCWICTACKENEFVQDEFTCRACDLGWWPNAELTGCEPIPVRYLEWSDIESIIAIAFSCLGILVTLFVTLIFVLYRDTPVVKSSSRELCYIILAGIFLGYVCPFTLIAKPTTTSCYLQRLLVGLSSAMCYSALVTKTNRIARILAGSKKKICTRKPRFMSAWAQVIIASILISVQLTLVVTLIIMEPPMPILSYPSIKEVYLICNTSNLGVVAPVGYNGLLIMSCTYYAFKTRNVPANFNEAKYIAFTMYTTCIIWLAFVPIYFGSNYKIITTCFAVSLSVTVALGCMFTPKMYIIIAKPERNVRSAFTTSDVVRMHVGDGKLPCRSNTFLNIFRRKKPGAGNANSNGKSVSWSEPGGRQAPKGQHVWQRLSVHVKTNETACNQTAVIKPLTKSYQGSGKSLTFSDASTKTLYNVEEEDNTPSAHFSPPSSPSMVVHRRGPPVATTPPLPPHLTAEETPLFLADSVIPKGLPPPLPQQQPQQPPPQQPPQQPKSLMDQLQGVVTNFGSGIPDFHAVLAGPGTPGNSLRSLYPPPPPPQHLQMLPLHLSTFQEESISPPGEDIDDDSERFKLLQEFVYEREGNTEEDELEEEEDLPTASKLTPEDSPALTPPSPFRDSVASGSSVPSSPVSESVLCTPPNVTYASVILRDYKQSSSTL
mGluR5, sequence (P31424 21-1203): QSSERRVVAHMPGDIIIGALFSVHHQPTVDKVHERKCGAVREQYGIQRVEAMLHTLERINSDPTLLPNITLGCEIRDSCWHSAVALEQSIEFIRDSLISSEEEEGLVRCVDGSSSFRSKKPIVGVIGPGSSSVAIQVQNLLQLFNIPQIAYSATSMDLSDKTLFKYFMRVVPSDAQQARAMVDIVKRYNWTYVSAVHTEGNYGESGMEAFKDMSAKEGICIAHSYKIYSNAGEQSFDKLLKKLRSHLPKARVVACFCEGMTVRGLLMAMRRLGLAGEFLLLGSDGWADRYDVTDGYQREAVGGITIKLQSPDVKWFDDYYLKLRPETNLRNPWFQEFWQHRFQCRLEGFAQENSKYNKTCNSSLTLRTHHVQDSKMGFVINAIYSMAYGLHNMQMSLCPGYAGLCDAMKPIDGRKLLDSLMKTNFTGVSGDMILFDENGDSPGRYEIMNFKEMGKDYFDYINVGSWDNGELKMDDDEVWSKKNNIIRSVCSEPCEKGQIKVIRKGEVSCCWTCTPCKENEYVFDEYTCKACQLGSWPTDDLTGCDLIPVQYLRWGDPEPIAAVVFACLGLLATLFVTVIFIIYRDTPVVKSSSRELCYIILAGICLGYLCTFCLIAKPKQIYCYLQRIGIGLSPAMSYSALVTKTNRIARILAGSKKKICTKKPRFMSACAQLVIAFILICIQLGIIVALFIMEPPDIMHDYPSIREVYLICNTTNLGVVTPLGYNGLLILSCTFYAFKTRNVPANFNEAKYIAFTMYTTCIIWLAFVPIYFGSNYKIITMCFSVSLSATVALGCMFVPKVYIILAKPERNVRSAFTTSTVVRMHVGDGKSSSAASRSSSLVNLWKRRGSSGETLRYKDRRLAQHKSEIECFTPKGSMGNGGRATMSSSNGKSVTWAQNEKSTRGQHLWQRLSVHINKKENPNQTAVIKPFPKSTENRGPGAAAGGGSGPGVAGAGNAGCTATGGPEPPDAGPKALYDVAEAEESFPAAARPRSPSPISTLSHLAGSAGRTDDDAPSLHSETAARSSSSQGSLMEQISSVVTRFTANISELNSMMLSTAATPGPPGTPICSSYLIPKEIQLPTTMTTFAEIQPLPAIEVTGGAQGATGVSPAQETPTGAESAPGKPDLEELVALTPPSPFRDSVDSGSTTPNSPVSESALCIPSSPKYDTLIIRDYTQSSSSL
T2 sequence (Q13255 19-1194): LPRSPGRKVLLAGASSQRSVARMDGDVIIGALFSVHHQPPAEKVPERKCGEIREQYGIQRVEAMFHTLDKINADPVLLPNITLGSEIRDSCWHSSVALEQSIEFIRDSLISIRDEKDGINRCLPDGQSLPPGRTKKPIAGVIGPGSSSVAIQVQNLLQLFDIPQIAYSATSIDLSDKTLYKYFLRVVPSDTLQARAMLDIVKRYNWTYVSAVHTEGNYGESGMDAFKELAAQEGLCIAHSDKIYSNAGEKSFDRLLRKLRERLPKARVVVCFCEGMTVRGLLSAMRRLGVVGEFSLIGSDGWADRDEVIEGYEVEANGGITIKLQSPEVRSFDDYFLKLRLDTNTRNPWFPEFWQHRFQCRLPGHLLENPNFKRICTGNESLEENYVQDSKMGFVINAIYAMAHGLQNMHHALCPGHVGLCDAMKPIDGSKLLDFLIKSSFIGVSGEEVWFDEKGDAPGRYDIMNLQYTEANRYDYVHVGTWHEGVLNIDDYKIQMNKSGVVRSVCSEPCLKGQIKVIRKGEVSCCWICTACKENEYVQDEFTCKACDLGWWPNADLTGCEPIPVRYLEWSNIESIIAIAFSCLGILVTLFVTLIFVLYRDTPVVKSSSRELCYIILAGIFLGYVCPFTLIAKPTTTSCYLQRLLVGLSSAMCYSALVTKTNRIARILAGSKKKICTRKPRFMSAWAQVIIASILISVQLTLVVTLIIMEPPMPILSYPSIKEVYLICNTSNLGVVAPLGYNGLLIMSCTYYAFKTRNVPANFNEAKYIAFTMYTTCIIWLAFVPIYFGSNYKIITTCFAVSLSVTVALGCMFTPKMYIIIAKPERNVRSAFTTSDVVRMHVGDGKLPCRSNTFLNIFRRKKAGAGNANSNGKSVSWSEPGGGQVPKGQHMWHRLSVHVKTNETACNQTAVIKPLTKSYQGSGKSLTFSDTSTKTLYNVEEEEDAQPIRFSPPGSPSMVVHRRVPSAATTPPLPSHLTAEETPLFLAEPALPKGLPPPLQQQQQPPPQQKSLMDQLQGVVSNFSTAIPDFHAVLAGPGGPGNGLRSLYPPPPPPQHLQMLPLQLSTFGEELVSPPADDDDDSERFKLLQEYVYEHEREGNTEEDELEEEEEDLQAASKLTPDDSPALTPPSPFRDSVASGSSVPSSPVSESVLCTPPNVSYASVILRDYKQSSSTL

SMILES: COC1CCC(C(=O)c2ccc3nc4c(cc3c2)CCCO4)CC1 (stereo not drawn) [JNJ16259685]
in vivo mGluR1 ED50 (mGluR1 [1]): 1.4 ± 0.1 mg/kg

percent of compound metabolized [2]: 65.0 ± 15.5% | dose distributed to brain as percent of cardiac output [3]: 84% | blood-brain barrier permeability coefficient ([3]; mouse): 19 ×10⁻⁶ cm/s | percent of dose delivered to the brain ([3]; mouse, over the 10-fold range of doses): 1.2–1.6% and 1.6 ± 0.2% | clearance from brain, percent loss in concentration from five to 60 minutes [4]: > 95% | clearance from plasma, percent loss in concentration from five to 60 minutes [4]: > 95% | affinity of LY2428703 relative to LSN2606428 (mGluR1 [5]): about 20 fold | tracer level in rat cerebellum [6]: 330 % SUV | affinity for mGluR1 relative to mGluR5 (mGluR1 [7]): > 10 fold | percent of compound metabolized [8]: 79.5 ± 14.7% | B-A/A-B flux ratio (human P-gp; [16]): ~ 1.0 | P-gp substrate identification (human P-gp; [16]): not a P-gp substrate | mass balance recovery (human P-gp; MDCK monolayers, n=8): 108 ± 10% | passive permeability coefficient (human P-gp; MDCK monolayers, n=8): 62 ± 3 ×10⁻⁶ cm/s and 60 ×10⁻⁶ cm/s | percent of compound metabolized [9]: 90.1 ± 3.1% | percent of compound metabolized [10]: 91.1 ± 3.4% | rat mGluR1 occupancy (mGluR1 [11]): dose-dependently occupied
SMILES: COc1ccc(-c2nsc(NC(=O)[C@@H]3C[C@H]3C)c2C)cc1 [LY2428703]

effect of pretreatment on forebrain uptake of 11C-LY2428703 (mGluR5; 5 mg/kg, rat, n=2): not affected
SMILES: Cc1nc(C#Cc2cccnc2)cs1 [MTEP, 3-((2-Methyl-4-thiazolyl)ethynyl)pyridine, reference compound]

SMILES: Cc1c(-c2ccc(O[11CH3])cc2)nsc1NC(=O)[C@@H]1C[C@H]1C [^11C-LY2428703]
substrate for ABCB1 transporter at the blood-brain barrier (ABCB1 (P-gp)): not a substrate | PET signal in rat cerebellum (mGluR1 [12]): large specific and displaceable signal | regional concentration ratios of the radiometabolite (cerebellum/brain, cerebellum/plasma, brain/plasma): < 1.0 | parent radioligand, % of brain radioactivity [17]: 82.7% | radiometabolite, % of brain radioactivity [17]: 17.2% | parent radioligand, % of cerebellar radioactivity [18]: 96.2% and > 96% | radiometabolite, % of cerebellar radioactivity [18]: ~ 3.5% and 3.7% and 3–4% | parent radioligand, % of plasma radioactivity (rat plasma, 30 minutes after injection): 75% | %SUV concentration of parent in brain [19]: 49 %SUV | %SUV concentration of parent in cerebellum [19]: 156 %SUV | %SUV concentration of parent in plasma [19]: 122 %SUV | %SUV concentration of parent in urine [19]: 2.7 %SUV | %SUV concentration of the major radiometabolite in brain [19]: 10.2 %SUV | %SUV concentration of the major radiometabolite in cerebellum [19]: 6.1 %SUV | %SUV concentration of the major radiometabolite in plasma [19]: 38.5 %SUV | %SUV concentration of the major radiometabolite in urine [19]: 161 %SUV | parent concentration ratio brain/plasma [19]: < 1.0 | parent concentration ratio cerebellum/brain [19]: 3.2 and 3.2–3.5 | parent concentration ratio cerebellum/plasma [19]: 1.3 | parent radioligand in brain [20]: 48 %SUV | parent radioligand in cerebellum [20]: 169 %SUV | parent radioligand, % of brain activity [20]: 82.5% | parent radioligand, % of cerebellar activity [20]: 95.8% | radiometabolite in brain [20]: 9.5 %SUV | radiometabolite in cerebellum [20]: 5.6 %SUV | radiometabolite, % of brain activity [20]: 16.5% | radiometabolite, % of cerebellar activity [20]: 3.3% | substrate for ABCG2 transporter at the blood-brain barrier (ABCG2 (BCRP)): not a substrate | LogD7.4 [13]: 4.02 ± 0.09 | affinity for mGluR5s in vivo (PET) (mGluR5; rats pretreated with MTEP 5 mg/kg): negligible affinity | stability in rat whole blood and brain homogenates [14]: no biotransformation products were detected

SMILES: [3H]O[3H] [tritiated water]
brain levels, percent of the dose [15]: 1.9 ± 0.2%
